High-throughput results as filed in PubChem.
TRPC4 potent = positive allosteric modulators of TRPC4, primary screen, cell-based, mouse TRPC4beta, HEK293 mu-opioid, Fluo-4 calcium | 0.42% of 310,000 active | B-score at 10 µM | DAMGO EC20, Fluo-4 Ca2+ flux; active compounds read high | Short transient receptor potential channel 4 (Mus musculus), Q9QUQ5 | AID 2227, 2009;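 active = B-score of calcium response area above 5 SD of library B-scores, with initial fluorescence ratio within 5 SD of library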;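 also: B-score of integrated fluorescence ratio over time as area under calcium response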
TRPC6 inh = mouse TRPC6 channel inhibitors, primary screen, cell-based, HEK293, membrane potential dye; Short transient receptor potential channel 6 (Mus musculus), Q61143; B-score at 10 µM; 1.1% of 310,000 active; ACh-evoked depolarization; active compounds read low;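 active = B-score under library mean minus 3 SD, initial fluorescence not abnormally high, positive integrated signal ratio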;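 also: B-score derived from integrated fluorescence ratio over the kinetic read; more negative B-score means stronger inhibition of depolarization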
Target sequence (Q61143 whole entry, looked up): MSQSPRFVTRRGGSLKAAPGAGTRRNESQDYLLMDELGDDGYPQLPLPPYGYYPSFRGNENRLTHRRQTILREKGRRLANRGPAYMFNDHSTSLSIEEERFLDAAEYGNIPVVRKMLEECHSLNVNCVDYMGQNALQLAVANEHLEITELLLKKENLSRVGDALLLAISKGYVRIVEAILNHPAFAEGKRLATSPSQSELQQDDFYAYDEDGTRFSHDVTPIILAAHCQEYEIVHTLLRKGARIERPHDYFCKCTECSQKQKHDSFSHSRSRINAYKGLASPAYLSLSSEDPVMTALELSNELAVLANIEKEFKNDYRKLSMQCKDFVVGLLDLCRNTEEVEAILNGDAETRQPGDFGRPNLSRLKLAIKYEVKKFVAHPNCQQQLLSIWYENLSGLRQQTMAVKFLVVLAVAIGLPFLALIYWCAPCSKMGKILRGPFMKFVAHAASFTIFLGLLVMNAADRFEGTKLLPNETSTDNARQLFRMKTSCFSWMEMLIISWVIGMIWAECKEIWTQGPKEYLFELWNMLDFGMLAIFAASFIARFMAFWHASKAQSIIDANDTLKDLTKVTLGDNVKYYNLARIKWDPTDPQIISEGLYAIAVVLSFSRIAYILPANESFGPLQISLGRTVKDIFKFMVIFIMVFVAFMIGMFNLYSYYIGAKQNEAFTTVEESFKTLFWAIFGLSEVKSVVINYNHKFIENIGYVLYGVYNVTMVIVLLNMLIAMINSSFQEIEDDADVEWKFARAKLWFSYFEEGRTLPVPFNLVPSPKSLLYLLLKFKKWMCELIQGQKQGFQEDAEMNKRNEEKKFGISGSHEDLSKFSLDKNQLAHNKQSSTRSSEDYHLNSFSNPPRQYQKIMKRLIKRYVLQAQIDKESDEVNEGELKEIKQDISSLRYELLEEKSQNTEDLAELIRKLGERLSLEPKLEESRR
TRPC4 act = activators of mouse TRPC4 channel, primary screen, Fluo4 calcium, HEK293 TRPC4beta/mu-opioid cells | B-score at 10 µM | Fluo4 calcium fluorescence; active compounds read high | 0.49% of 310,000 active | Short transient receptor potential channel 4 (Mus musculus), Q9QUQ5;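 active = B-score above 5 SD of library B-scores, and initial fluorescence ratio not above library mean plus 5 SD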;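 also: positive B-score marks a calcium rise read as TRPC4 activation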
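Incubation: 45 min room-temperature Fluo4 loading, 110 s read / System: HEK293 cells stably co-expressing mouse TRPC4beta and mu-opioid receptor / Signal: Fluo4 fluorescence, kinetic / Control set: buffer (low) and maximal DAMGO (high) / Measure: integrated baseline-normalised fluorescence ratio, converted to per-well B score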
TRPC6 activator = mouse TRPC6 channel activators, primary screen, cell-based, HEK293, membrane potential dye | Short transient receptor potential channel 6 (Mus musculus), Q61143 | B-score at 10 µM | HEK293-TRPC6 membrane potential dye fluorescence; active compounds read high | 0.13% of 310,000 active;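 active = B-score of the integrated fluorescence ratio above library mean plus 3 SD, and starting fluorescence ratio within library mean plus 5 SD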;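 also: higher score means more depolarization so channel activation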
TRPC4 inh = inhibitors of mouse TRPC4 channel, primary screen, Fluo4 calcium, HEK293 TRPC4beta/mu-opioid cells. AID 2247, 2010. DAMGO-evoked Fluo4 calcium flux; active compounds read low. 0.39% of 300,000 active. Short transient receptor potential channel 4 (Mus musculus), Q9QUQ5. B-score at 10 µM;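 active = B-score over 3 SD under the library average, no early fluorescence shift, positive overall ratio signal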
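Assay system: HEK293 cells with stable TRPC4beta plus mu-opioid receptor expression. Dosing: single dose. Measured by: Fluo4 Ca2+ flux fluorescence. Also added: DAMGO in two steps, submaximal then maximal. Read-out: B score from integrated Fluo4 fluorescence ratio.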
* marks the source's active call; other numbers are inactive results; i = inactive. Sampled rows, rich in hits. Any-hit rate of the full collection: about 2.3%.

SMILES	TRPC4 potent	TRPC6 inh	TRPC4 act	TRPC6 activator	TRPC4 inh
Oc1cccc(CCC2CCCCN2Cc2cn[nH]c2-c2ccc3c(c2)OCO3)c1 (stereo not given)	i	i	43*	i	i
Cc1ccc(C)c2[nH]c(=O)c(C(c3nnnn3Cc3ccco3)N3CCc4ccccc4C3)cc12 (stereo not given)	11*	i	i	i	i
Cn1c(CN2CCN(c3cccc(Cl)c3)CC2)nc2ccccc21	i	i	84*	i	i
CC(C)Sc1nc(N)c2c3c(sc2n1)CN(C)CC3	i	i	i	i	i
CCOC(=O)N1CCC(N(CCN(C)C)C(=S)Nc2ccc(OCC)cc2)CC1	i	i	i	i	i
O=C(NCC1CCCO1)C1CCN(S(=O)(=O)c2cc(Cl)ccc2Cl)CC1 (stereo not given)	i	i	i	i	i
COc1cc(O)c(C(CCN2CCCC(C)C2)c2ccc3c(c2)OCO3)c(OC)c1 (stereo not given)	i	i	i	i	i
O=C(c1cc(S(=O)(=O)N2CCOCC2)ccc1F)N(CCc1ccccc1)Cc1ccccc1	i	i	i	i	i
Clc1ccccc1OCCCCN1CCNCC1	12*	i	i	i	i
COc1cc(C(=O)NCC(c2cccs2)N(C)C)cc(Cl)c1OC(C)C (stereo not given)	i	i	63*	i	i
OC(CNCCc1ccc(C(F)(F)F)cc1)COc1cccc2ccccc12 (stereo not given)	i	i	60*	i	i
COc1cccc(CNC(=O)C2CSC3(C)CCC(=O)N23)c1 (stereo not given)	i	i	i	i	i
O=C(NNS(=O)(=O)c1ccccc1)c1cccc([N+](=O)[O-])c1	i	i	i	i	i
CCOC(=O)Nc1nc(-c2ccc(Cl)cc2Cl)cs1	i	i	i	i	i
Cc1ccc(N2CCN(c3ccc(NCc4nc5ccccc5n4C)cc3)CC2)cc1	i	i	122*	i	i
O=C(CSc1nnc(CNC(=O)c2c(F)cccc2F)o1)c1ccccc1	i	i	i	i	i
COc1ccc(CCC(=O)NCCS(=O)(=O)N2CCN(c3ccccc3OC)CC2)cc1	i	i	i	i	i
COCCn1c(SCc2cccc([N+](=O)[O-])c2)nc2ccccc2c1=O	i	i	i	i	-6*
COc1cccc(C(c2nnnn2CCc2ccccc2)N2CCN(c3ccccc3)CC2)c1OC (stereo not given)	i	i	i	i	i
O=C(c1ccccc1NS(=O)(=O)c1cccc(C(F)(F)F)c1)N1CCc2ccccc21	i	i	i	i	i
O=c1c(C=NCCN2CCNCC2)c(-c2ccccc2)[nH]n1-c1ccc([N+](=O)[O-])cc1	i	-6.6*	i	i	i
COc1ccc(C(=O)NC(=S)NNC(=O)c2ccc(C)cc2)cc1	i	i	189*	i	i
CCN(CC)C(=O)CC(c1ccc(OC)cc1)c1c(OC)cc(OC)c2ccc(=O)oc12 (stereo not given)	i	i	i	i	i
O=C(Nc1ccc2c(c1)OCO2)c1cnn2cccnc12	50*	i	i	i	i
